Source: PMC4002258 (Biochimica et biophysica acta, 2013)
Marks after values point to notes of the source that are not given here.

Tests used:
Assay type in all cases: biochemical
[1] = biological target: human recombinant core 1 β1,3-Gal-transferase (C1GalT) (Homo sapiens, UniProt Q9NS00); experiment: C1GalT glycosyltransferase assay; conditions: for C1GalT activity (%): acceptor substrate 0.5 mM, 0.5 mM GalNAcα-Bn set to 100%
[2] = biological target: T1, human recombinant core 3 β1,3-GlcNAc-transferase (C3GnT) (Homo sapiens, UniProt Q6ZMB0); experiment: C3GnT glycosyltransferase assay; conditions: for C3GnT activity (%): acceptor substrate 0.5 mM, 0.5 mM GalNAcα-Bn set to 100%
T1 sequence (Q6ZMB0 32-384 limits assumed): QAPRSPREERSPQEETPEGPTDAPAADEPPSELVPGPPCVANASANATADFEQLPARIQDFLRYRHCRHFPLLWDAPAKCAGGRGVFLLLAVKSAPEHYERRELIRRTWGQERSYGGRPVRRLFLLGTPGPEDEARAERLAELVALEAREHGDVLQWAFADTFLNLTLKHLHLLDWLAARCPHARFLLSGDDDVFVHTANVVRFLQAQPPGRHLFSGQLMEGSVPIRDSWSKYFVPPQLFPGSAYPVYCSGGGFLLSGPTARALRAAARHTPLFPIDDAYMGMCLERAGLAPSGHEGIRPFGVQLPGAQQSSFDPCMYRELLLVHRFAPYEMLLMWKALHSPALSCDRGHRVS

[3] = biological target: T2, human recombinant core 2 β1,6-GlcNAc-transferase (C2GnT1) (Homo sapiens, UniProt Q02742); experiment: C2GnT1 glycosyltransferase assay; conditions: acceptor substrate 0.5 mM; 0.5 mM Galβ1–3GalNAcα-pnp set to 100%
T2 sequence (Q02742 33-428 limits assumed): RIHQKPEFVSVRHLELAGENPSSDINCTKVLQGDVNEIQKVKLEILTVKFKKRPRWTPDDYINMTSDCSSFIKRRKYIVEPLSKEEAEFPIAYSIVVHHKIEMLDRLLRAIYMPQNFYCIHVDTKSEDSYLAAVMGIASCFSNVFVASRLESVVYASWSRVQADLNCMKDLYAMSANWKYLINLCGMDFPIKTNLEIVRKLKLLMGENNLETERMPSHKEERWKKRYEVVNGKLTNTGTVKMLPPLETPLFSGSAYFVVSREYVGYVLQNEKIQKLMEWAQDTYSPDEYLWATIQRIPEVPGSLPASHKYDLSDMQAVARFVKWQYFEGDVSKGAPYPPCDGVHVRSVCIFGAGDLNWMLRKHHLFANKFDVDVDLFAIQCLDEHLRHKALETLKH

[4] = biological target: T3, human recombinant core 2/4 β1,6-GlcNAc-transferase (C2GnT2) (Homo sapiens, UniProt O95395); conditions: acceptor substrate 0.5 mM; 0.5 mM Galβ1–3GalNAcα-pnp set to 100%
T3 sequence (O95395 27-438): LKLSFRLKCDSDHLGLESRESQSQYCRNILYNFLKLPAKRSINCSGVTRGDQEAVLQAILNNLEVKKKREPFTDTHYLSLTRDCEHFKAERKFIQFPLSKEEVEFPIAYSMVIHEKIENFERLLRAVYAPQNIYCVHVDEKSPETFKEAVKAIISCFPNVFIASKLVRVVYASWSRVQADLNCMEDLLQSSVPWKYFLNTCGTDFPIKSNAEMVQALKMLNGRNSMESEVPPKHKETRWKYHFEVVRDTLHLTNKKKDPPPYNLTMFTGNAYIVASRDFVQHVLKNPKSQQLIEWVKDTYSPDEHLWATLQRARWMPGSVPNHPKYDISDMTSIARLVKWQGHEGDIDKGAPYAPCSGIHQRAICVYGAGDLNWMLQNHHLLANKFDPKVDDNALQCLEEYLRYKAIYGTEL

[5] = biological target: T1, human recombinant core 3 β1,3-GlcNAc-transferase (C3GnT); experiment: Inhibition of C3GnT; conditions: inhibitor 0.5 mM, 0.5 mM GalNAcα-Bn acceptor
Outline: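 His-tagged human C3GnT from Sf9 cells, Ni2+-NTA purified, 0.003 mg protein per assay. Inhibitor at acceptor concentration unless indicated. Incubated 1 h at 37 °C, then cold-water stop. AG1×8 anion exchange; eluate counted by scintillation.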

[6] = biological target: T2, human recombinant core 2 β1,6-GlcNAc-transferase (C2GnT1); experiment: Inhibition of C2GnT1; conditions: inhibitor 0.5 mM, 0.5 mM Galβ1–3GalNAcα-pnp acceptor

human recombinant core 1 β1,3-Gal-transferase (C1GalT), sequence (Q9NS00 30-363 limits assumed): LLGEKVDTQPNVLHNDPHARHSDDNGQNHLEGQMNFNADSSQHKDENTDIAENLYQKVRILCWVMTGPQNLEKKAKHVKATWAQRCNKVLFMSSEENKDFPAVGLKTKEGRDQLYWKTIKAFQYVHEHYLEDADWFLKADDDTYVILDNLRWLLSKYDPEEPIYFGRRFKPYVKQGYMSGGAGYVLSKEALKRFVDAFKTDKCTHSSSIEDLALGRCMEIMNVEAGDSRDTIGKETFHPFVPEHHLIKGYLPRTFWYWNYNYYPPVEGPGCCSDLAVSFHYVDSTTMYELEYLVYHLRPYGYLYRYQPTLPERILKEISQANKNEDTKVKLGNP

Compound	C1GalT activity (%) [1]	C3GnT activity (%) [2]	C2GnT1 activity (%) [3] [%]	C2GnT2 activity (%) [4] [%]	C3GnT Inhibition (%) [5]	C2GnT1 Inhibition (%) [6]	Vmax ([1]; C1GalT, acceptor substrate) [µmol/h/mg]	Km ([1]; C1GalT, apparent KM for acceptor substrate) [µM]	Vmax ([2]; C3GnT, acceptor substrate) [µmol/h/mg]	Km ([2]; C3GnT, apparent KM for acceptor substrate) [mM]
CCCC(=O)N[C@H]1[C@@H](OCc2ccccc2)O[C@H](CO)[C@H](O)[C@@H]1O [2-N-Butyryl-GalNα-Bn, benzyl 2-butanamido-2-deoxy-α-D-galactoside]	<1%	<1%	<1	<1	did not inhibit	did not inhibit				
CC(=O)N[C@@H]1C[C@@H](O)[C@@H](CO)O[C@@H]1OCc1ccccc1 [3-Deoxy-GalNAcα-Bn]	<1%	<1%	<1	<1						
CC(=O)N[C@H]1[C@@H](OCc2ccccc2)O[C@H](CO)[C@H](O)[C@@H]1O [GalNAcα-Bn, reference compound]	100 ^a %	100 ^b %	<1	<1			0.14	800	0.95	3
CC(=O)N[C@H]1[C@@H](OCc2ccccc2)O[C@H](C)[C@H](O)[C@@H]1O[C@@H]1O[C@H](CO)[C@H](O)[C@H](O)[C@H]1O [Galβ1–3(6-deoxy)GalNAcα-Bn]	<1%	<1%	<1	<1						
CC(=O)N[C@H]1[C@@H](OCc2ccccc2)O[C@H](CO[C@@H]2O[C@H](CO)[C@@H](O)[C@H](O)[C@H]2NC(C)=O)[C@H](O)[C@@H]1O [GlcNAcβ1–6-GalNAcα-Bn]	74%	<1%	<1	<1						
AHGVT-(GalNAcα)SAPDTRPAPGSTAPPA	39%	15%	<1	<1						
TT-(GalNAcα)TVTPTPTG	99%	8%								
TTTV-(GalNAcα)TPTPTG	270%	10%								
TTTVTP-(GalNAcα)TPTG	259%	5%								
